{"source": "PubChem BioAssay AID504382", "about": "(The Scripps Research Institute Molecular Screening Center, 2011)", "note": "Hit rate of the full screen: of about 2,500 compounds, about 460 (18%) were called active.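 How the source made its calls: active means mean activation above a cutoff of low control average plus 3 SD from the earlier screen (cut at about 12% in these data); inactive means the rest.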 Only a sample is shown."}
{"test": "IANBD-channel fluorescence artefacts in buffer – biochemical, artefact control for cardiac RTF calcium sensitizer project, confirmation (AID 504382)", "settings": "IANBD fluorescence interference counterscreen, EC20 Ca2+, at 7.2 µM, active compounds read high, scaled: EC20 calcium 0, EC100 calcium 100", "in_short": "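Doses – one dose of 7.2 µM, 0.7% DMSO · Buffer or medium – MOPS/KCl/MgCl2/EGTA/NTA/DTT buffer, pH 7.2 · Probe or stimulus – Ca2+ fixed at EC20, 0.472 mM · Measured by – fluorescence intensity, excitation 480 nm, emission 540 nm · Read-out – fluorescence interference versus control range · Timing – 15 min compound exposure at 25 °C · Replication – triplicate wells per compound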"}
{"smiles": "O=C(O)CCC(=O)Nc1cc(C(F)(F)F)cc(C(F)(F)F)c1", "fluorescence artifact activation": "3.32% (inactive)"}
{"smiles": "N=c1c2c(ncn1Cc1ccco1)Oc1cc(O)ccc1C2c1ccccc1", "note": "(stereo not given)", "fluorescence artifact activation": "20% (active)"}
{"smiles": "O=c1oc2cc(O)ccc2cc1-c1nc2c(s1)CCc1ccccc1-2", "fluorescence artifact activation": "0.02% (inactive)"}
{"smiles": "COc1ccc(NC(=O)NS(=O)(=O)c2ccc(C)cc2)cn1", "fluorescence artifact activation": "0.39% (inactive)"}
{"smiles": "S=c1[nH]nc(-c2ccc(Cl)cc2)n1-c1ccc2c(c1)OCCO2", "fluorescence artifact activation": "31.8% (active)"}
{"smiles": "COc1ccc2[nH]c(C(=O)N3CCC(Cc4ccccc4)CC3)cc2c1", "fluorescence artifact activation": "0.13% (inactive)"}
{"smiles": "CC1C2(C)OC(=N)C(C#N)(C(C)O2)C1(C#N)C#N", "note": "(stereo not given)", "fluorescence artifact activation": "0.64% (inactive)"}
{"smiles": "COc1ccc2c(Cl)c(C(=O)N/N=C3\\CCCC(=O)C3)sc2c1", "fluorescence artifact activation": "16.2% (active)"}
{"smiles": "CCN1/C(=C/c2ccc3cc(C)ccc3[n+]2CC)Sc2cc(C)ccc21", "fluorescence artifact activation": "0.41% (inactive)"}
{"smiles": "COc1ccc(-n2c(O)c(/C=N/NS(=O)(=O)c3ccc(C)cc3)c3ccccc3c2=O)cc1OC", "fluorescence artifact activation": "12.8% (active)"}
{"smiles": "CN(C)c1ccc(C=C2SC(=S)NC2=O)cc1", "fluorescence artifact activation": "0.13% (inactive)"}
{"smiles": "CN1CC=C2C(C#N)=C(N)C(C#N)(C#N)[C@H](c3cccs3)[C@H]2C1", "fluorescence artifact activation": "0.05% (inactive)"}
{"smiles": "O=S1(=O)CCOC[C@H](CC2CCCCC2)N1Cc1ccccc1", "fluorescence artifact activation": "0.05% (inactive)"}
{"smiles": "N#C/C(=C(/O)COC(=O)c1ccccc1O)c1nc2ccccc2s1", "fluorescence artifact activation": "0.47% (inactive)"}
{"smiles": "CC(=O)NC(CCS(C)(=O)=O)C(=O)Nc1cc(C)on1", "note": "(stereo not given)", "fluorescence artifact activation": "0.57% (inactive)"}
{"smiles": "CCOc1cc(N2CCOCC2)c(OCC)cc1NC(=O)CCS(=O)(=O)c1ccc(Cl)cc1", "fluorescence artifact activation": "9.02% (inactive)"}
{"smiles": "CCCOc1ccc(C2C(C(=O)c3ccc(C)o3)=C(O)C(=O)N2CCCn2ccnc2)cc1", "note": "(stereo not given)", "fluorescence artifact activation": "20.7% (active)"}
{"smiles": "O=C(NCc1ccccc1)C1(c2cccc(F)c2)CCCC1", "fluorescence artifact activation": "0.26% (inactive)"}
{"smiles": "CCOC(=O)c1cc(C#N)c(SCC(=O)c2cc(C#N)c(SC)nc2C)[nH]c1=O", "fluorescence artifact activation": "6.31% (inactive)"}
{"smiles": "COc1cccc(C(=O)NC2CC3CCCC(C2)N3CC(=O)Nc2ccc(N(C)C)cc2)c1", "note": "(stereo not given)", "fluorescence artifact activation": "3.62% (inactive)"}
{"smiles": "COC1=C/C(=C/c2c(N)n3cc(C)sc3nc2=O)C=CC1=O", "fluorescence artifact activation": "-0.03% (inactive)"}
{"smiles": "Brc1ccc(C2=CC(c3ccco3)n3ncnc3N2)cc1", "note": "(stereo not given)", "fluorescence artifact activation": "0.04% (inactive)"}
{"smiles": "CC1(C)CC(N2CCCC2)=CC(=[N+]2CCCCC2)C1", "fluorescence artifact activation": "2.5% (inactive)"}
{"smiles": "O=C(Nc1ccccc1)C1CC2CCCC(C1)C2=O", "note": "(stereo not given)", "fluorescence artifact activation": "2.4% (inactive)"}
{"smiles": "CCn1nc(-c2ccccc2)c2nc3ccccc3nc21", "fluorescence artifact activation": "4.1% (inactive)"}
